16 compounds from ChEMBL document CHEMBL1212703, “Identification of RIP1 kinase as a specific cellular target of necrostatins” (Nat Chem Biol, 2008) can be followed below.

In assay [1] the test system is Jurkat. The assay can be described thus: Inhibition of cellular necroptosis in TNFalpha treated FADD deficient human Jurkat cells. It is filed as functional, cell-based.
Assay [2] has as its system T1, Receptor-interacting serine/threonine-protein kinase 1 (Homo sapiens), Q13546 [K45M].
T1 sequence (whole entry): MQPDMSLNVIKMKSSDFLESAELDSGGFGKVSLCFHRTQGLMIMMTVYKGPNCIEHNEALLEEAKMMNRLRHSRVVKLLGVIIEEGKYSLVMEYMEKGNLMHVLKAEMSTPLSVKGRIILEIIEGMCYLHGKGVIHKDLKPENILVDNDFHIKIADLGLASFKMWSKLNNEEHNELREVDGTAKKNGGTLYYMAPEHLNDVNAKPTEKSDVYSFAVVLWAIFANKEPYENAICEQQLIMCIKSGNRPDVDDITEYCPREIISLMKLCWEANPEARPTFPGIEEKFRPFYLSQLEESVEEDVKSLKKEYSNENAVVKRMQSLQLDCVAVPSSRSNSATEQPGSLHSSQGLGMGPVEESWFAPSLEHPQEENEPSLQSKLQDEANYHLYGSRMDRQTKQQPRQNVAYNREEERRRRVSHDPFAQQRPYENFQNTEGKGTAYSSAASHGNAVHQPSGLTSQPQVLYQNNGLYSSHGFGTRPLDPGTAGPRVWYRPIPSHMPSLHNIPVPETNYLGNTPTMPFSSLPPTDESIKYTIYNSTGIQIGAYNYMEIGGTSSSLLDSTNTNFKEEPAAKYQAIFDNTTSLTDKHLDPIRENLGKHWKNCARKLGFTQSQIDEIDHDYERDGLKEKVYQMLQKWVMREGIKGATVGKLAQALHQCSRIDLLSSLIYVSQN
Put plainly: Inhibition of human RIP1 K45M mutant autophosphorylation expressed in HEK293T cells. The format is cell-based. The conditions noted are these: HEK-293T.

For assay [3], the target named is Receptor-interacting serine/threonine-protein kinase 2 (Homo sapiens) (UniProt O43353). The assay can be described thus: Inhibition of human RIP2 autophosphorylation expressed in HEK293T cells. It is filed as cell-based. To be noted: HEK-293T. The procedure, abridged:
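Myc-tagged RIP2 was transiently expressed in 293T cells, immunoprecipitated with anti-Myc antibody (clone 9E10), and used in an in vitro autophosphorylation kinase reaction with compound at the indicated concentrations, with DMSO as the vehicle.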

The test system of assay [4] is Jurkat. Put plainly: Inhibition of cellular necroptosis in TNFalpha treated FADD and RIP1 deficient human Jurkat cells at 30 uM. The format is functional, cell-based.
The test system of assay [5] is HEK-293T. Put plainly: Inhibition of TNF-alpha-induced NF-kappaB activation expressed in HEK293T cells by luciferase reporter gene assay. The format is cell-based. The essentials: (§1)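 293T cells, 1.2*10^6/well, cotransfected with pNFkB-Luc and pRSV-β-galactosidase control; 48 h later stimulated with 10 ng ml-1 human TNFα for 4 h with 30 µM compound. Luciferase (Bright-Glo) normalized to β-gal activity (ONPG, 30 °C, A420). Results expressed as fold over unstimulated cells; s.d. shown.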
A general note: In a reporter assay the amount or activity of a reporter protein is the signal.

In assay [6] the test system is T1, Receptor-interacting serine/threonine-protein kinase 1 (Homo sapiens), Q13546 [K45M]. The assay can be described thus: Inhibition of human RIP1 K45M mutant autophosphorylation expressed in Sf9 cells at 10 to 30 uM.
The test system is the same in assay [7]. The assay can be described thus: Inhibition of human RIP1 K45M mutant autophosphorylation expressed in FADD deficient human Jurkat cells at 10 to 30 uM. It is filed as cell-based.
For assay [8], the system named is Jurkat. Put plainly: Inhibition of TNF-alpha-induced NF-kappaB activation expressed in FADD deficient human Jurkat cells by luciferase reporter gene assay. The format is cell-based. The procedure, abridged:
(§2)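 FADD-deficient Jurkat cells carrying a lentiviral NF-kB luciferase reporter, 2*10^4 cells/well, stimulated with 10 ng ml-1 human TNFα for 4 h with 30 µM compound. Luminescence read by Bright-Glo. Values given as fold luciferase increase over unstimulated cells; s.d. shown.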

Assay [9] deals with T1, Receptor-interacting serine/threonine-protein kinase 1 (Homo sapiens), Q13546 [K45M]. The assay can be described thus: Inhibition of human RIP1 K45M mutant autophosphorylation expressed in Sf9 cells.
For assay [10], the system named is Jurkat. The assay can be described thus: Inhibition of cellular necroptosis in TNFalpha treated […] human Jurkat cells expressing RIP1 F162E mutant at 30 uM. The format is functional, cell-based.
The target in assay [11] is T2, Heat shock protein HSP90 (Homo sapiens) (UniProt P07900+P08238). Put plainly: Inhibition of FITC-geldanamycin binding to HSP90 in human Jurkat cell lysates at 30 uM by fluorimetric assay. It is filed as cell-free.
In assay [12] the test system is Jurkat. The assay can be described thus: Inhibition of TNF-alpha-induced NF-kappaB activation expressed in FADD deficient human Jurkat cells at 30 uM by luciferase reporter gene assay. The format is cell-based. The essentials: as §2
The target in assay [13] is T3, Receptor-interacting serine/threonine-protein kinase 1 (Homo sapiens, UniProt Q13546).
T3 sequence (Q13546 whole entry): T1 sequence (whole entry) with M45K
The assay can be described thus: (§3) Inhibition of endogenous RIP1 autophosphorylation in human Jurkat cells. It is filed as cell-based. The essentials:
(§4)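 RIP1 immunoprecipitated from Jurkat cells and autophosphorylated in vitro across a titration of compound. Autophosphorylation quantified by phosphorimager; EC50 derived by nonlinear regression curve fitting. An aliquot of each reaction was blotted for RIP1 to check protein input.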

Assay [14] relates to Jurkat. The assay can be described thus: Inhibition of cellular necroptosis in TNFalpha treated […] human Jurkat cells expressing RIP1 S161E mutant at 30 uM. It is filed as functional, cell-based.
Assay [15] deals with Receptor-interacting serine/threonine-protein kinase 3 (Homo sapiens) (UniProt Q9Y572). Put plainly: Inhibition of human RIP3 autophosphorylation expressed in HEK293T cells. It is filed as cell-based. The conditions noted are these: HEK-293T.
Sequence of Receptor-interacting serine/threonine-protein kinase 3 (Homo sapiens) (Q9Y572 whole entry, looked up): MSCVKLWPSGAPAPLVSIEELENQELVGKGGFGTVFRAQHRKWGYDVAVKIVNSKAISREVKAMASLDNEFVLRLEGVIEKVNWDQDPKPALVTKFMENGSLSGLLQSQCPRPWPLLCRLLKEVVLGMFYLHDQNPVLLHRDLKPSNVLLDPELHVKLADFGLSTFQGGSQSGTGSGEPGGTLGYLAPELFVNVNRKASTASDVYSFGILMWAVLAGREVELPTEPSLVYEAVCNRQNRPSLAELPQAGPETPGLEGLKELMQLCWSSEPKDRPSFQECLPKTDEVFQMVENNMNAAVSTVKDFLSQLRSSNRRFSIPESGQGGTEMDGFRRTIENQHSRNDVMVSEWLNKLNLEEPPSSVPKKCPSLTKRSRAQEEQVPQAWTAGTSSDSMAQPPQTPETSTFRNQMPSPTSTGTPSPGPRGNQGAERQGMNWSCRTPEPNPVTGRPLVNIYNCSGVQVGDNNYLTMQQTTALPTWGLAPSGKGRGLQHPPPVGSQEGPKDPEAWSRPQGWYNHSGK
Assay [16] deals with T4, Receptor-interacting serine/threonine-protein kinase 1 (Homo sapiens), Q13546 [S161E].
T4 sequence (whole entry): T1 sequence (whole entry) with M45K, S161E
To be noted: HEK-293T, 100 uM.

Assay [17] concerns the target T2, Heat shock protein HSP90 (Homo sapiens). Put plainly: Inhibition of to HSP90 in FADD deficient human Jurkat cells assessed as RIP protein degradation at 30 uM by Western blot. The format is cell-based. The procedure, abridged: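 FADD-deficient Jurkat cells exposed to 30 µM compound for 16 hr; RIP1 levels then assessed by western blot against anti-RIP1, with tubulin as loading control.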
On the technique in general: Immunoblotting shows a protein as a band on a membrane.

Assay [18] relates to HEK-293T. Put plainly: Inhibition of TNF-alpha-induced NF-kappaB activation expressed in HEK293T cells at 30 uM by luciferase reporter gene assay. The format is cell-based. The essentials:
as §1

Assay [19] has as its target T5, Receptor-interacting serine/threonine-protein kinase 1 (Homo sapiens) (UniProt Q13546).
T5 sequence (whole entry): T1 sequence (whole entry) with M45K
The assay is described as §3. The format is cell-based. The essentials:
as §4

The subject of assay [20] is T4, Receptor-interacting serine/threonine-protein kinase 1 (Homo sapiens), Q13546 [S161E]. The assay can be described thus: Inhibition of human RIP1 S161E mutant autophosphorylation expressed in HEK293T cells at 10 to 30 uM. It is filed as cell-based. The conditions noted are these: HEK-293T.

Substitutions are numbered along the chain they refer to. Activity calls are given as the source filed them. No cut-off for these calls is given here. Peptide text beside a SMILES is read from it. * marks the point of attachment. Cbz = O=C(OCc1ccccc1)*; CH2F = FC*

Sequence of Receptor-interacting serine/threonine-protein kinase 2 (Homo sapiens) (O43353 whole entry): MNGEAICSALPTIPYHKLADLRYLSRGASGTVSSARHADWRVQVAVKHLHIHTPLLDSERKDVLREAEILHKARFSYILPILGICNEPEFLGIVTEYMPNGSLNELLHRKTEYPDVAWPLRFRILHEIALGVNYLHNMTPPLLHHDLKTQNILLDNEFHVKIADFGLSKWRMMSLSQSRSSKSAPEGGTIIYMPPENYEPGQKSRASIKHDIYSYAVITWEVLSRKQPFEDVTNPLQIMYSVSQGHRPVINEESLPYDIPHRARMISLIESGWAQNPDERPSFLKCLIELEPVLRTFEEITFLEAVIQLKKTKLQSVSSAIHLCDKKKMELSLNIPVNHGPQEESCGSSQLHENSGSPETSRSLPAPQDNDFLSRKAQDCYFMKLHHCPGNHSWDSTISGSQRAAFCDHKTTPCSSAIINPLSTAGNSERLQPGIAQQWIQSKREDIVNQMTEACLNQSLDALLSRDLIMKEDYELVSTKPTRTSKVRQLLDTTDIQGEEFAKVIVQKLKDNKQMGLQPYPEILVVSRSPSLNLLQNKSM

Regarding `N#CCSc1nc2sc3c(c2c(=O)n1-c1ccccc1)CCCC3`, the EC50 (commonly the concentration giving half of the maximal effect) with Jurkat [1] is more than 100 µM. The inhibition entry in assay [2] was “inactive”.
On to `O=[N+]([O-])c1ccc(-c2nc(-c3ccc(F)cc3)c(-c3ccncc3)[nH]2)cc1`, for which the inhibition result in assay [3] was “Active”.
`CN1C(=O)C(Cc2c[nH]c3ccccc23)N(C)C1=S` (stereo not drawn) registered a concentration giving a half-maximal response (EC50) with Jurkat [1] of 78 µM. Moreover, the inhibition result in assay [2] was “inactive”.
`C[C@@H]1C[C@@H]([C@H](O)CC2CC(=O)NC(=O)C2)C(=O)[C@@H](C)C1`: the inhibition result in the assay with Jurkat [4] was “inactive”.
As to `COC1=C2C[C@@H](C)C[C@H](OC)[C@H](O)[C@@H](C)/C=C(\C)[C@H](OC(N)=O)[C@@H](OC)/C=C\C=C(/C)C(=O)NC(=CC1=O)C2=O`, the inhibition result in the assay with HEK-293T [5] and in the assay with Jurkat [8] was “Active” in each case. Also, the inhibition result in assay [6] and in assay [7] was “inactive” each time.
`COC(=O)C[C@H](NC(=O)[C@H](C)NC(=O)[C@@H](NC(=O)OCc1ccccc1)C(C)C)C(=O)CF` (Cbz-Val-Ala-Asp(OMe)-CH2F): the inhibition result in the assay on Jurkat [4] is “inactive”.
Turning to `CN1C(=O)C(Cc2c[nH]c3c(Cl)cccc23)NC1=S` (stereo not drawn), the inhibition result in assay [2] was “Active”.
Consider `CN1C(=O)C(Cc2c[nH]c3ccccc23)NC1=S` (stereo not drawn) [NECROSTATIN], for which, in [9], the inhibition result was “Active”. Further, the inhibition result (in the assay with Jurkat [10]; in assay [3]; in [11]; in the assay on Jurkat [12]; in the assay with Jurkat [14]; in assay [15]) was “inactive” throughout. For the same compound, the inhibition entry (in assay [16]; in assay [17]; in the assay on HEK-293T [18]) was “inactive” each time. In [13], the midpoint of the response, the EC50, lay at 0.182 µM. Also, the inhibition result in assay [2] was “Dose-dependent effect”.
Regarding `COc1ccc(-n2c(SCC#N)nc3sc4c(c3c2=O)CCCC4)cc1`, the inhibition entry (in assay [9]; in assay [11]; in the assay with Jurkat [12]; in assay [17]; with HEK-293T [18]) was “inactive” each time. For the same compound, the inhibition result in assay [7] and in assay [2] was “Active” throughout.
Regarding `CN1C(=O)C(C)(Cc2c[nH]c3ccccc23)NC1=S` (stereo not drawn), the EC50 in the assay with Jurkat [1] was more than 100 µM. In addition, in assay [2], the inhibition entry is “inactive”.
Taken in the same sequence, the figures for `COc1ccc([C@H]2[C@H]3CCc4c(OC)cccc4C3=NN2C(C)=O)cc1` were more than 100 µM and “inactive”.
As to `CN1C(=O)NC(Cc2c[nH]c3ccccc23)C1=O` (stereo not drawn), the inhibition entry in assay [2] was “Active”.
For the compound `CN1CC(Cc2c[nH]c3c(Cl)cccc23)NC1=O` (stereo not drawn), the EC50 in the assay with Jurkat [1] was more than 100 µM.
`CN1C(=O)C(Cc2cn(C)c3ccccc23)NC1=S` (stereo not drawn) showed an EC50 in the assay with Jurkat [1] of 33 µM. Also, in [2], the inhibition result was “inactive”.
`O=C1NC(=S)NC1Cc1c[nH]c2ccccc12` (stereo not drawn): the 50% effective concentration (EC50) in the assay on Jurkat [1] is more than 100 µM. The inhibition entry in [9], in assay [19] and in assay [2] was “inactive” throughout.
In the case of `COc1ccc([C@H]2[C@H]3CCc4ccccc4C3=NN2C(C)=O)cc1`, a half-maximal response in the assay on Jurkat [1] (EC50) required 0.29 µM. Besides, the inhibition entry (in [9]; in assay [20]; with Jurkat [14]; in assay [7]; in assay [2]) was “Active” each time. Also, the inhibition result (in [11]; in the assay on Jurkat [12]; in assay [17]; in the assay on HEK-293T [18]) was “inactive” throughout.
